Test: Toxicity liver stage against HepG2, at 10uM
Type: cell-based
Parameters: test concentration 10 uM, cell line HepG2-A16-CD81EGFP
Conditions: human, HepG2-A16-CD81EGFP cells; read-out: INHIBITION
Outline: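 Uninfected HepG2-A16-CD81EGFP cells, 3 × 10^3 per well, 1536-well, plated on prespotted compound at 10 μM final, parasite-free screening media added to match infected plates; puromycin 10 μM positive, DMSO 0.5% negative; run in parallel with 48 h PbLuc assay at 37 °C, 5% CO2; viability by CellTiter-Glo luminescence, normalized to controls.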

Work on CCn1cc(CN2CCc3nc(-c4ccccn4)nc(O)c3C2)cn1 yielded a cytotoxicity at 10 µM of -2.25%.

Compound CC(C)(O)CN1CCN(C(=O)c2cccn2Cc2cccnc2)CC1 has a cytotoxicity at 10 µM of -0.787%.

Compound N#CC1COCCN1S(=O)(=O)c1ccc2ccccc2c1 (configuration not stated) has a cytotoxicity at 10 µM of 6.45%.

CCCNC(=O)CC1OCCc2ccsc21 (configuration not stated) gave a cytotoxicity at 10 µM of -1.5%.

For Cc1ccc(-c2ccnc(N[C@H]3COC[C@@H]3N3CCCC3)n2)c(C)n1, the cytotoxicity at 10 µM was -1.45%.

In the case of O=C(Cc1nc(-c2ccncc2)n[nH]1)N1CCOCC1, the cytotoxicity at 10 µM is reported as -0.749%.

For CC(NC(=O)CN1CCN(c2cccc(Cl)c2)CC1)c1ccco1 (configuration not stated), the cytotoxicity at 10 µM was -11.1%.

CN(C(=O)Cn1nc(-c2ccccc2)ccc1=O)C1CCS(=O)(=O)C1 (configuration not stated) gave a cytotoxicity at 10 µM of 1.82%.

OCCc1ccccc1-n1ccnc1-c1cn(C2CCNCC2)nn1 gave a cytotoxicity at 10 µM of 2.39%.

With O=C1N(Cc2ccc(F)c(F)c2)CCCC1(O)CNCC1CCCCC1 (configuration not stated) the cytotoxicity at 10 µM was 10.5%.

Compound O=C(NCCNCc1cccc2c1OCCCO2)C1CCCC1 has a cytotoxicity at 10 µM of 8.08%.

For Cc1cc(C)nc(N2C[C@H]3OC(=O)N(CCc4cccc(Cl)c4)[C@H]3C2)n1, the cytotoxicity at 10 µM was 6.72%.

Work on O=C1CCN(C(=O)CCc2ccc(Cl)cc2Cl)CCN1 yielded a cytotoxicity at 10 µM of 1.88%.

CC(NC(=O)NCCc1cnn(C)c1)c1ccc(Cl)s1 (configuration not stated) showed a cytotoxicity at 10 µM of -2.47%.

In the case of CC(=O)Nc1nc(C2CN(C(=O)C3CCC3)C2)cs1, the cytotoxicity at 10 µM is reported as -21.9%.

With CC(NC(=O)NCCCN(C)S(C)(=O)=O)c1ccc(Cl)cc1 (configuration not stated) the cytotoxicity at 10 µM was -2.24%.

Compound O=C(Cc1ccccn1)N1CCC2(CC1)CN(CC1CC1)C(=O)CO2 has a cytotoxicity at 10 µM of 7.43%.

With Cc1ncnc2c1CCN(Cc1cccs1)CC2 the cytotoxicity at 10 µM was 1.17%.

With CC(C)(CNC(=O)NCCc1ccn(-c2ccccc2)n1)C(N)=O the cytotoxicity at 10 µM was -16.8%.

With COc1cccc2[nH]cc(CCNC(=O)N3CCC[C@H]3CO)c12 the cytotoxicity at 10 µM was -12.6%.

Work on Cn1ccnc1CN1CCN(CC(=O)NCc2ccccc2F)CC1 yielded a cytotoxicity at 10 µM of -22.1%.

Work on CNC(=O)N1C[C@H]2CC[C@@]3(N=C(c4ccccc4)NC3=O)[C@H]2C1 yielded a cytotoxicity at 10 µM of -9.84%.

Work on CCOCCN1CCN(CC(O)c2ccc(F)cc2)CC1 (configuration not stated) yielded a cytotoxicity at 10 µM of -8.92%.

O=C(CN1CCC(Nc2ncccn2)CC1)Nc1ccccc1 gave a cytotoxicity at 10 µM of -17.5%.

CC(=O)Nc1nc(C2CCCN(C(=O)CN(C)C)C2)cs1 (configuration not stated) showed a cytotoxicity at 10 µM of -43.4%.

With CN(CCSc1ccccc1)C(=O)c1cn2c(n1)CNCC2 the cytotoxicity at 10 µM was -47.4%.

COCCN(Cc1ccc(F)cc1Cl)C(=O)c1ccccn1 gave a cytotoxicity at 10 µM of 11.8%.

With CCN(CC)c1ccc(C(=O)N2CCCC2Cn2cc(C)cn2)cn1 (configuration not stated) the cytotoxicity at 10 µM was -17.2%.

Compound COC(=O)CNC(=O)N1CCN(c2nc3ccccc3n2C)CC1 has a cytotoxicity at 10 µM of -9.46%.

In the case of CC(CN1CCOCC1)OC(=O)c1cccc2cn[nH]c12 (configuration not stated), the cytotoxicity at 10 µM is reported as -1.08%.

For CCCc1noc(CN2CCN(c3nccs3)CC2)n1, the cytotoxicity at 10 µM was -3.43%.

Compound Cc1ccc(CCCC(=O)N2CCC(=O)Nc3cccnc32)s1 has a cytotoxicity at 10 µM of -60.7%.

CCOCCSc1nnc(-c2cn(CC)nc2OCC)n1C showed a cytotoxicity at 10 µM of -3.81%.

In the case of CC(C)N1CCC(c2nc3ccc(-c4ccnn4C)cn3n2)CC1, the cytotoxicity at 10 µM is reported as 14.9%.

In the case of CCOC(C)c1nc(Cn2cc(-n3cccc3)cn2)cs1 (configuration not stated), the cytotoxicity at 10 µM is reported as 3.81%.

Compound Cc1cnn(CC2CCCCN2C(=O)c2nccnc2N)c1 (configuration not stated) has a cytotoxicity at 10 µM of -3.03%.

Cc1ccc2c(c1)C(N1CCOCC1)CC21CCNCC1 (configuration not stated) gave a cytotoxicity at 10 µM of -116%.

Cc1cc(CCC(N)=O)cc(C2CCCN2Cc2ccccn2)n1 (configuration not stated) showed a cytotoxicity at 10 µM of -16.7%.

COCCN1CCCC1c1nccnc1Nc1nccs1 (configuration not stated) gave a cytotoxicity at 10 µM of -7.55%.

CC(C)(C)CC(=O)NCC(=O)Nc1ccn(Cc2cccnc2)n1 showed a cytotoxicity at 10 µM of 15.4%.

Compound Cc1n[nH]c2ncc(CNC3CCN(Cc4ccccn4)CC3)cc12 has a cytotoxicity at 10 µM of 7.14%.

CO[C@H]1CN(Cc2cc(F)ccc2F)CC[C@@]12CCCO2 gave a cytotoxicity at 10 µM of -8.49%.

O=C(Nc1ccc(-n2cccn2)cc1)N1C[C@H](O)[C@@H](N2CCOCC2)C1 showed a cytotoxicity at 10 µM of -45.9%.

Compound CC(C)NC(=O)NCc1cc(-c2ccco2)n(CC(F)(F)F)n1 has a cytotoxicity at 10 µM of -12.8%.

With CC(C)NC(=O)c1nnn(-c2cccc(C(F)(F)F)c2)c1N the cytotoxicity at 10 µM was -11.5%.

In the case of COc1cccc(-c2nc(C)c(C(=O)NC(CO)CCSC)s2)c1 (configuration not stated), the cytotoxicity at 10 µM is reported as -7.71%.

With CN1CCN(CC2CC2)C(=O)C12CCN(c1nccs1)CC2 the cytotoxicity at 10 µM was -6.01%.

CCc1nnc(CSc2ccccn2)o1 gave a cytotoxicity at 10 µM of -2.98%.

For Cc1nccc(C(=O)N2CCCC2c2noc(C(C)C)n2)n1 (configuration not stated), the cytotoxicity at 10 µM was -16.4%.

CCN(CC)c1ncc2c(c1C(=O)O)CCN(C1CCOC1)C2 (configuration not stated) showed a cytotoxicity at 10 µM of 15.7%.

Work on CNc1ccc(CC2CCCN(C(=O)c3cnc(C)nc3)C2)nn1 (configuration not stated) yielded a cytotoxicity at 10 µM of -1.2%.

With N#Cc1nccnc1NC1CCN(c2c(F)cccc2F)C1 (configuration not stated) the cytotoxicity at 10 µM was 5.2%.

COc1cc(OC)c(-c2nc3c([nH]2)c(C2CC2)nn3C)cc1OC gave a cytotoxicity at 10 µM of -5.02%.

In the case of NCC(=O)N1CCC(c2cncc(Oc3cccnc3)n2)CC1, the cytotoxicity at 10 µM is reported as -9.08%.

In the case of O=C(COCC1CC1)Nc1ccn(Cc2cccc3cccnc23)n1, the cytotoxicity at 10 µM is reported as 13.9%.

Work on CC(C)(C)N1CCCN(C(=O)c2csc(S(N)(=O)=O)c2)CC1 yielded a cytotoxicity at 10 µM of 5.06%.

With NC(=O)NCCC(=O)N1CCC(c2cc(-c3ccccc3Cl)n[nH]2)CC1 the cytotoxicity at 10 µM was -6.67%.

For CCn1cnnc1C1CCN(C(=O)COCCc2ccccc2)CC1, the cytotoxicity at 10 µM was 0.602%.

CCC1CN(CC(=O)Nc2cc(C)nn2C)CCO1 (configuration not stated) gave a cytotoxicity at 10 µM of 1.14%.

Compound Cn1ccnc1C(=O)N1C[C@@H]2CCN(c3cnccn3)C[C@@H]2C1 has a cytotoxicity at 10 µM of -97%.

In the case of c1ccc(OCCCNCCn2cccn2)cc1, the cytotoxicity at 10 µM is reported as -5.46%.

Compound Cn1cc(CNCC2Cn3nnc(-c4ccccc4)c3CO2)cn1 (configuration not stated) has a cytotoxicity at 10 µM of -4.66%.

Compound Cc1nc[nH]c1-c1nccn1-c1cccc(CN2CCCC2)c1 has a cytotoxicity at 10 µM of 4.36%.

With Cc1ccc(CN2CC[C@@H]3O[C@@H](C(=O)N4CCN(C)CC4)C[C@@H]32)cc1 the cytotoxicity at 10 µM was -3.62%.

O=C1COC2(CCN(CC3CC3)CC2)CN1c1cncnc1 showed a cytotoxicity at 10 µM of -1.87%.

Work on CC(C)(C)c1cn(C2CCN(C(=O)c3cncnc3)CC2)nn1 yielded a cytotoxicity at 10 µM of 13%.

COc1cccc(CSC=C2Nc3ccccc3S(=O)(=O)N2)c1 gave a cytotoxicity at 10 µM of 3.7%.

With CC(C)c1ccc(OCCC(=O)N(C)CC(=O)N(C)C)cc1 the cytotoxicity at 10 µM was 4.72%.

Cc1cccc2c(=O)c(C(=O)N3CCCC4(CN(C)C(=O)O4)C3)c[nH]c12 (configuration not stated) gave a cytotoxicity at 10 µM of 10.5%.

With O=C(Cn1ccc2c(Cl)cccc21)Nc1nc[nH]n1 the cytotoxicity at 10 µM was -1.88%.

Cc1cc(C)c(CNC(=O)N2CCC(N3CCNC3=O)CC2)c(C)c1 showed a cytotoxicity at 10 µM of -2.22%.

Compound CC(C)c1nnc2ccc(N3CCC(C(=O)Nc4nccs4)CC3)nn12 has a cytotoxicity at 10 µM of 42.6%.

CC(C)Nc1oc(-c2ccc(S(=O)(=O)N(C)C)o2)nc1C#N gave a cytotoxicity at 10 µM of -11.6%.

For CCN(Cc1nccn1C)C(=O)c1ccc(NCc2cnn(C)c2)nc1, the cytotoxicity at 10 µM was 0.82%.

CCn1ncc2c1C(COCC1CC1)N(C(=O)c1ccncn1)CC2 (configuration not stated) gave a cytotoxicity at 10 µM of -147%.

In the case of CCOC(=O)NC(CNC(=O)c1ncccn1)CC(C)C (configuration not stated), the cytotoxicity at 10 µM is reported as -4.92%.

Work on N#Cc1cccc(N2CCC(c3nccn3Cc3cscn3)CC2)n1 yielded a cytotoxicity at 10 µM of 1.46%.

Cn1cc(N2CC3(COCCN(Cc4ccsc4)C3)OCC2=O)cn1 (configuration not stated) showed a cytotoxicity at 10 µM of 3.55%.

Cc1nn(C)c(C)c1C1CCCN1CC(=O)Nc1nccs1 (configuration not stated) gave a cytotoxicity at 10 µM of -21.6%.

In the case of CN(C)CC(=O)N1CCC2(CC1)CN(c1ccsc1)C(=O)CO2, the cytotoxicity at 10 µM is reported as 10.1%.

Work on COc1ccccc1OCc1cc(C(=O)N2[C@H](C)CC[C@@H]2C)n[nH]1 yielded a cytotoxicity at 10 µM of -2.01%.

Work on CS(=O)(=O)NC1CCN(C(=O)c2ccc(Br)o2)C1 (configuration not stated) yielded a cytotoxicity at 10 µM of -7.03%.
